According to article PMC5792653 (Nature chemical biology, 2017):
“And” between values parts separate entries of the source, which are not always exact repeats. Equal values may be shown once. “Also recorded” adds a separate entry of the source.

Columns and labels:
[1] = test system: HeLa cells; experiment: HeLa cell adhesion measurement; type: cell-based
Outline: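 HeLa cells (DMEM, 10% FCS, penicillin/streptomycin) densely seeded at 200.000 per well. After 24 h, test compound or MG132 (DMSO) added at the indicated final concentrations from a dilution series to keep added volume constant. After 2 h, supernatant removed and detached cells counted in a Neubauer chamber. Alternatively, adhesion judged by microscopic morphology at 20×.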

[2] = molecular target: RNA polymerase III (Saccharomyces cerevisiae, UniProt P04051+P22276); experiment: In vitro run-off transcription using tailed templates, Pol III; type: biochemical, S.cerevisiae; conditions: affinity purified polymerase
[3] = molecular target: 20S proteasome (Homo sapiens, UniProt P28072+P28074+Q99436); experiment: 20S proteasome assay; type: biochemical
Outline: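 Purified 20S proteasome (1.4 nM) preincubated at 37°C in 25 mM Hepes pH 7.6, 0.5 mM EDTA, 0.03% SDS. Fluorogenic substrates Suc-LLVY-AMC, Suc-LY-AMC, Bz-VGR-AMC or Z-LLE-AMC added to 10 μM final. Hydrolytic activity read as rate of AMC release by fluorescence at 20 min intervals.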

[4] = molecular target: thermolysin (Bacillus thermoproteolyticus, UniProt P00800); experiment: Thermolysin inhibition assay; type: biochemical, bacterial
[5] = molecular target: RNA polymerase II (Saccharomyces cerevisiae, UniProt P04050+P08518); experiment: In vitro run-off transcription using tailed templates, Pol II; type: biochemical, S.cerevisiae; conditions: affinity purified polymerase
[6] = molecular target: Rpn11•Rpn8 dimer (Saccharomyces cerevisiae, UniProt P43588); experiment: Rpn11•Rpn8 di-Ub cleavage assay; type: biochemical; conditions: K48 linked di-ubiquitin
Outline: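 Zn2+-bound Rpn11•Rpn8 dimer expressed and purified. Dimer (5 μM) incubated with K48-linked di-ubiquitin and varying test compound concentrations for 2 h at 30°C in 40 mM HEPES pH 7.5, 100 mM NaCl, 100 mM KCl, 5% glycerol. Stopped with 2× SDS sample buffer, resolved by SDS-PAGE, Coomassie-stained. Two independent experiments.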

[7] = test system: S.cerevisiae; experiment: Transcript levels by qRT-PCR in S.cerevisiae; type: cell-based, Saccharomyces cerevisiae; conditions: 50 μM THL
[8] = molecular target: RNA polymerase I (Saccharomyces cerevisiae, UniProt P10964+P22138); experiment: In vitro run-off transcription using tailed templates, Pol I; type: biochemical, S.cerevisiae; conditions: affinity purified polymerase
[9] = molecular target: T1, AMSH (Homo sapiens, UniProt O95630); experiment: In vitro AMSH activity assay; type: biochemical
T1 sequence (O95630 1-424): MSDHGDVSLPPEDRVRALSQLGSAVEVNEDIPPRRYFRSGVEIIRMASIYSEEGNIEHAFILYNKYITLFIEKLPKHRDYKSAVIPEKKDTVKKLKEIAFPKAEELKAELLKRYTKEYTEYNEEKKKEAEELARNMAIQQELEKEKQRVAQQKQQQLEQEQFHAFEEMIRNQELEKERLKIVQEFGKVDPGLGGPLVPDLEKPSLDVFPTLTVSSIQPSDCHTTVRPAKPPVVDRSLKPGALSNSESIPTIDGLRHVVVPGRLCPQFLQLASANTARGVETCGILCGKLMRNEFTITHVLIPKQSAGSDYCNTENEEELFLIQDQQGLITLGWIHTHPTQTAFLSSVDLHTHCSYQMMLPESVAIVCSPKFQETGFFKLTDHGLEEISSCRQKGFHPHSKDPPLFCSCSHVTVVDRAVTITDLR

[10] = test system: angiogenesis in mice; conditions: cited from earlier work
[11] = test system: HeLa cells; experiment: Turnover of c-MYC in HeLa cells; type: cell-based; conditions: 10 μM THL
[12] = test system: zebrafish embryos; conditions: cited from earlier work
[13] = molecular target: Rpn11 (Homo sapiens, UniProt O00487); experiment: In vitro Rpn11 activity assay; type: biochemical

Rpn11•Rpn8 dimer, sequence (P43588 2-239 limits assumed): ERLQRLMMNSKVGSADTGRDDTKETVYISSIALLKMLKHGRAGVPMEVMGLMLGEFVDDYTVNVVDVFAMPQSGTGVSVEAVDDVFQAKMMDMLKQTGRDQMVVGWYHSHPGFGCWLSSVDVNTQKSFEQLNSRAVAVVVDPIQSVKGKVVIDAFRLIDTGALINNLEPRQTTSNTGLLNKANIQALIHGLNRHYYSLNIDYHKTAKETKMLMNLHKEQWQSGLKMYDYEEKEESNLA
Rpn11•Rpn8 dimer, sequence (Q08723 1-179 partner limits assumed): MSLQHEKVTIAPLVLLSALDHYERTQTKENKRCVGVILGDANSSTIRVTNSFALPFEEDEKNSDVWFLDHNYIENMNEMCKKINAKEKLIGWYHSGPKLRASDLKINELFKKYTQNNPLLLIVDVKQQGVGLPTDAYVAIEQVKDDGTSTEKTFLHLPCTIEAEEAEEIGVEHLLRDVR
thermolysin, sequence (P00800 233-548): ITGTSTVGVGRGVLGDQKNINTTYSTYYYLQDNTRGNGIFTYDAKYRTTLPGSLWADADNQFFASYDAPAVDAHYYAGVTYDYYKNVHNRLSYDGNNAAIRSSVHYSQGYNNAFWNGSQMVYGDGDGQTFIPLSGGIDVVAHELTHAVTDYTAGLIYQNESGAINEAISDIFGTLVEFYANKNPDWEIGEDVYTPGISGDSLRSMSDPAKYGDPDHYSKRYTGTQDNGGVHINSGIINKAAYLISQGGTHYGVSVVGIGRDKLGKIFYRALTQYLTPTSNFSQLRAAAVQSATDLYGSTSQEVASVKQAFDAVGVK

Structure (SMILES): CC(=O)Nc1c2sscc-2n(C)c1=O [THL, thiolutin]
- adhesion / detachment of HeLa cells [1]: efficiently inhibited adhesion
- inhibition of yeast RNA polymerase III, run-off transcription [2]: None of the three yeast polymerases were inhibited
- trypsin-, chymotrypsin-, and caspase-like activities of the proteolytic core [3]: did not inhibit
- IC50 [4]: ~2.5 µM
- inhibition of yeast RNA polymerase II, run-off transcription [5]: None of the three yeast polymerases were inhibited
- cleavage of di-ubiquitin by purified Rpn11–RPN8 heterodimer [6]: blocked cleavage of di-ubiquitin; also recorded: directly inhibits Rpn11 activity
- levels of the S.cerevisiae transcripts dbp2 and not3 [7]: decreased in the presence of THL
- inhibition of yeast RNA polymerase I, run-off transcription [8]: None of the three yeast polymerases were inhibited
- AMSH IC50 relative to that measured for Rpn11 ([9]; AMSH IC50 higher than Rpn11 IC50): ~8 fold
- IC50 ([9]; IC50, inhibition of AMSH, absence of Zn(cyclen)^2+): 4 µM and 3.96 µM
- inhibition of AMSH in presence of Zn(cyclen)^2+ ([9]; presence of Zn(cyclen)^2+): inhibition was reversible by Zn(cyclen)^2+
- angiogenesis in mice [10]: inhibition of angiogenesis
- degradation of c-MYC [11]: blocked degradation of c-MYC
- lethality of zebrafish embryos [12]: high lethality
- inhibition of Rpn11 in presence of excess Zn(cyclen)^2+ ([13]; 1 mM DTT and 0,1 mM Zn(cyclen)^2+): abrogated inhibition of Rpn11
- inhibition of deubiquitylation of substrates by 19S, oxidized versus reduced THL ([13]; purified 26S, absence and presence of 1 mM DTT): only reduced THL inhibited
